# Compound activity from PubChem BioAssay.
# This excerpt belongs to a sample that is enriched for hits.
# LANA-nucl inh – inhibitors of KSHV LANA-nucleosome binding, primary screen, biochemical, fluorescence polarization, FITC-LANA1-23, chicken nucleosomes; 51,000 tested, 0.3% active; z-score (test concentration not listed); FITC-LANA1-23 / chicken nucleosome fluorescence polarization; hits give low values;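 active = both repeat wells score below -2 in polarization z-score versus plate sample wells, excluding overly bright wells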
#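 test system = FITC-LANA peptide and chicken nucleosomes | amount = 240 nM purified chicken nucleosomes (480 nM peptide binding sites), final | reagent = 50 nM FITC-LANA1-23 probe | medium = TEN-BT buffer, pH 7.5 | doses = single compound addition by pin transfer, 100 nL per well | timing = 10–45 min, room temperature | detection = fluorescence polarization | repeats = duplicate plates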
# Ab BasE inh – BasE siderophore enzyme inhibitors, primary screen, biochemical, Acinetobacter baumannii ATCC 17978, fluorescence polarization | purified BasE, fluorescence polarization binding displacement | AID 485350, 2010 | 84,000 tested, 0.1% active | inhibition, % (test concentration not listed); in the data active = inhibition above about 25%, passing the limit was not always enough;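 note: 0% = negative plate control signal and 100% = positive plate control signal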
# An asterisk follows results filed as active; nt = no result shown.
SMILES,LANA-nucl inh,Ab BasE inh
CC[C@@]1(O)C[C@H](O[C@H]2C[C@H](N(C)C)[C@H](O)[C@H](C)O2)c2c(cc3c(c2O)C(=O)c2c(O)ccc(O)c2C3=O)[C@H]1C(=O)OC,-2.78*,4.9
O=S(=O)(c1ccc(O)cc1)c1ccc(O)cc1,nt,66.3*
COc1ccc(OC)c(N2C(=O)NC(=O)C(CCc3ccccn3)(CCc3ccccn3)C2=O)c1,0.016,-2.1
CCc1ccccc1N1C(=O)CC(=O)NC1=S,-0.108,5.1
Cc1cccc(CN2CCNCC2)c1,nt,1.7
Cc1ccc(C=C(C#N)C#N)o1,-0.564,3.6
C1CN2CN3CCN(CN1C3)C2,-0.386,2.2
CN1CCc2c(C#N)c(Cl)nc(NCc3ccccc3)c2C1,0.063,1.7
CN(C)/N=C/c1cn(C)c2ccccc12,nt,1.6
CC[C@@]1(O)C[C@H](O[C@H]2C[C@H](N(C)C)[C@H](O)[C@H](C)O2)c2c(cc3c(c2O)C(=O)c2c(O)cccc2C3=O)[C@H]1C(=O)OC,2.2,-2.1
Fc1c(F)c2c(c(F)c1Cl)Oc1ccccc1O2,0.559,0.2
CCN1CCN(c2ccc(N)cc2)CC1,-2.87*,nt
CN1CCc2cc3c(c4c2C1Cc1ccccc1-4)OCO3 (stereo not given),-3.19*,22.4
N#Cc1c(/N=C/c2ccc(O)cc2O)sc2c1C1CCN2CC1,-3.89*,17.3
CN1CCc2c(C#N)c(N)n(N)c(=S)c2C1,-3.8*,41.7
COc1ccc2c(c1OC)C(=O)OC2C1c2cc3c(cc2CCN1C)OCO3 (stereo not given),-0.68,-1.5
N#CC(C#N)=Cc1ccc(-c2ccccc2)o1,-4.69*,-26.4
O=S(=O)(c1ccccc1)N1CCCC1c1cccnc1 (stereo not given),-1.12,nt
CN1CCN(c2ccc(N)cc2)CC1,nt,-0.1
CC(C)c1ccc(O)cc1,nt,9.6
CC1(C)C(C(=O)Nc2cc(Cl)ccn2)C1(C)C,0.465,2.6
